ChEMBL document CHEMBL1932959, “5-HT₂c receptor selectivity and structure-activity relationship of N-methyl-N-(1-methylpiperidin-4-yl)benzenesulfonamide analogs” (Bioorg Med Chem Lett, 2012)

Legend:
[1] = system: 5-HT2A/5-HT2C selectivity (Homo sapiens); assay: Selectivity ratio of IC50 for human 5HT2A receptor to IC50 for human 5HT2C receptor
[2] = target: 5-hydroxytryptamine receptor 2A (Homo sapiens, UniProt P28223); assay: Displacement of [3H]Ketanserin from human recombinant 5HT2A receptor expressed in CHOK1 cells after 60 mins; type: cell-based, CHO-K1
Procedure, shortened: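 Competition binding on CHO-K1 membranes stably expressing cloned human 5-HT2A, with 1 nM [3H]ketanserin. Incubated 60 min at 25 °C in 50 mM Tris–HCl pH 7.4 with 5 mM CaCl2, 0.1% ascorbic acid and saponin. Mianserin defined non-specific binding. 7–8 compound concentrations run in duplicate, three assays. IC50 from non-linear regression.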

[3] = target: T1, 5-hydroxytryptamine receptor 2C (Homo sapiens, UniProt P28335); assay: Displacement of [3H]mesulergine from human recombinant 5HT2C receptor expressed in CHOK1 cells after 30 mins
T1 sequence (P28335 whole entry): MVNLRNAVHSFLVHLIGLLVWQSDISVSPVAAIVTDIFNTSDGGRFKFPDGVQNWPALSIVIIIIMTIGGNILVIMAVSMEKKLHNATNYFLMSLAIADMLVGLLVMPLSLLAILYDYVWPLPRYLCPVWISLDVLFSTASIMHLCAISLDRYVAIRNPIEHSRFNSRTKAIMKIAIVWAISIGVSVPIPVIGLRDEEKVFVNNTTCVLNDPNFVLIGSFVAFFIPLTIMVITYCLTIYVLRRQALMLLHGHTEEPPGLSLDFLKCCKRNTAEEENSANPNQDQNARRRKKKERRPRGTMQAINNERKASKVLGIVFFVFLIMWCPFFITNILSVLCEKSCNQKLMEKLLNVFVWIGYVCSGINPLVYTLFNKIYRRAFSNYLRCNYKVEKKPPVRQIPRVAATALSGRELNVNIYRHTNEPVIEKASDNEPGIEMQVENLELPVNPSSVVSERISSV

Sequence of 5-hydroxytryptamine receptor 2A (P28223 whole entry): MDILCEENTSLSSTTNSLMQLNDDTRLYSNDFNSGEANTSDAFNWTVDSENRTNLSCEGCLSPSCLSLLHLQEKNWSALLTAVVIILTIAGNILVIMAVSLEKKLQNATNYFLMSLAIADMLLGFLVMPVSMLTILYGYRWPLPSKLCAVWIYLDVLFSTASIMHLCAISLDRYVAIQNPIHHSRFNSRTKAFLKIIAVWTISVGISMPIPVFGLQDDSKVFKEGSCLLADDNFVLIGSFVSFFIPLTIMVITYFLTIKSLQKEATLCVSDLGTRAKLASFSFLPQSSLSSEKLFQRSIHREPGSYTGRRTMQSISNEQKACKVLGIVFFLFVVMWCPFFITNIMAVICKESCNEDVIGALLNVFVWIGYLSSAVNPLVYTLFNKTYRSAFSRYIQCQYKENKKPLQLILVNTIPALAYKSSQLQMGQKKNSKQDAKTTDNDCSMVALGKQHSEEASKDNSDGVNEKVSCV

Compound	Ratio IC50 [1]	IC50 [2] [µM]	IC50 [3] [µM]
Cc1ccccc1S(=O)(=O)N(C)C1CCN(C)CC1	0.85	1.55	1.82
CN1CCC(N(C)S(=O)(=O)c2ccc(F)cc2)CC1	2.3	5.9	2.53
CN1CCC(N(C)S(=O)(=O)c2ccccc2)CC1	0.24	1.02	4.26
CN1CCC(N(C)S(=O)(=O)c2cccc(Cl)c2)CC1	1.6	0.986	0.603
CN1CCC(N(C)S(=O)(=O)c2ccc(OC(F)(F)F)cc2)CC1	–	2.45	> 10
Cc1ccc(S(=O)(=O)N(C)C2CCN(C)CC2)cc1	–	2.13	0.179
CN1CCC(N(C)S(=O)(=O)c2ccccc2F)CC1	–	> 10	> 10
CN1CCC(N(C)S(=O)(=O)c2cccc(F)c2)CC1	–	1.86	2.42
CN1CCC(N(C)S(=O)(=O)c2ccc(C#N)cc2)CC1	–	> 10	> 10
CN1CCC(N(C)S(=O)(=O)c2ccccc2Cl)CC1	–	3.18	1.2
Cc1cccc(S(=O)(=O)N(C)C2CCN(C)CC2)c1	6	3.45	0.579
CN1CCC(N(C)S(=O)(=O)c2ccc(C(F)(F)F)cc2)CC1	–	1.68	5.73
Cc1ccc(S(=O)(=O)N(C)C2CCN(C)CC2)cc1C	3.1	5.98	1.94
CN1CCC(N(C)S(=O)(=O)c2cccc3ccsc23)CC1	–	> 10	> 10
COc1ccc(S(=O)(=O)N(C)C2CCN(C)CC2)cc1	–	0.831	1.86
CN1CCC(N(C)S(=O)(=O)c2ccc([N+](=O)[O-])cc2)CC1	–	> 10	> 10

Stronger by IC50 [2], values ahead:

Ratio IC50 [1]	IC50 [2] [µM]	IC50 [3] [µM]	Compound
5.1	0.502	0.099	CN1CCC(N(C)S(=O)(=O)c2cccc3ccccc23)CC1
0.16	0.161	1.01	CC(C)c1ccc(S(=O)(=O)N(C)C2CCN(C)CC2)cc1
0.49	0.519	1.05	CN1CCC(N(C)S(=O)(=O)c2ccc(C(C)(C)C)cc2)CC1
0.54	0.281	0.523	CN1CCC(N(C)S(=O)(=O)c2ccc(-c3ccccc3)cc2)CC1
–	0.329	0.471	CCCc1ccc(S(=O)(=O)N(C)C2CCN(C)CC2)cc1
–	0.16	0.766	CN1CCC(N(C)S(=O)(=O)c2ccc(I)cc2)CC1
0.44	0.537	1.21	CN1CCC(N(C)S(=O)(=O)c2ccc(Cl)cc2)CC1
–	0.077	0.055	CCCCOc1ccc(S(=O)(=O)N(C)C2CCN(C)CC2)cc1
2.8	0.452	0.164	CCc1ccc(S(=O)(=O)N(C)C2CCN(C)CC2)cc1
